ChEMBL document CHEMBL3112482, “Nonclassical antifolates, part 5. Benzodiazepine analogs as a new class of DHFR inhibitors: synthesis, antitumor testing and molecular modeling study” (Eur J Med Chem, 2014)

How the values were obtained:
Format in all cases: functional
BT-549 = assay: Growth inhibition of human BT549 cells at 10 uM after 48 hrs; conditions: BT-549, 48 h, read-out: GI
Procedure, shortened: (§1)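 Single-dose primary screen in the NCI 60 human tumour cell line panel, run at the NCI facility. The panel covers nine subpanels: leukaemia, non-small cell lung, colon, CNS, melanoma, ovarian, renal, prostate and breast. Read-out was percent growth of treated cells, shown as a mean graph and reported as percent growth inhibition.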

Cancer cell lines [1] = assay: Ratio of 5-FU TGI to compound TGI for human CNS cancer cells
Leukemia cell = assay: Ratio of 5-FU TGI to compound TGI for human leukemia cells
UACC-62 = assay: Growth inhibition of human UACC62 cells at 10 uM after 48 hrs; conditions: UACC-62, 48 h, read-out: GI
Procedure, shortened: (§2)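 NCI 60-cell-line disease-oriented human tumor panel, single-dose primary screen at 10 µM. Data given as mean-graph percent growth of treated cells, reported as percent growth inhibition (GI %).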

Cancer cell lines [2] = assay: Ratio of 5-FU LC50 to compound LC50 for human prostate cancer cells
Procedure, shortened: (§3)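 Compounds passing the NCI single-dose primary screen were retested across the 60 human tumour cell lines (nine subpanels) over a 5-log dose range. GI50, TGI and LC50 were recorded for each cell line, with 5-fluorouracil run as the reference drug. Subpanel values for compound and 5-FU were then compared.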

Cancer cell lines [3] = assay: Ratio of 5-FU GI50 to compound GI50 for human colon cancer cells; procedure, shortened: as §3
[4] = Cytotoxicity against human breast cancer cells at 10 uM after 48 hrs; conditions: Cancer cell lines; procedure, shortened: as §1
Cancer cell lines [5] = assay: Ratio of 5-FU GI50 to compound GI50 for human non-small cell lung cancer cells; procedure, shortened: as §3
Cancer cell lines [6] = assay: Ratio of 5-FU GI50 to compound GI50 for human renal cancer cells; procedure, shortened: as §3
786-0 = assay: Growth inhibition of human 786-0 cells at 10 uM after 48 hrs; conditions: 786-0, 48 h, read-out: GI; procedure, shortened: as §1
HCT-15 = assay: Growth inhibition of human HCT15 cells at 10 uM after 48 hrs; conditions: HCT-15, 48 h, read-out: GI; procedure, shortened: as §1
[7] = Growth inhibition of human HOP92 cells at 10 uM after 48 hrs; conditions: HOP-92, 48 h, read-out: GI; procedure, shortened: as §1
Cancer cell lines [8] = assay: Ratio of 5-FU LC50 to compound LC50 for human non-small cell lung cancer cells; procedure, shortened: as §3
[9] = Growth inhibition of human HCC2998 cells at 10 uM after 48 hrs; conditions: HCC 2998, 48 h, read-out: GI; procedure, shortened: as §1
[10] = Cytotoxicity against human CNS cancer cells at 10 uM after 48 hrs; conditions: Cancer cell lines; for CC50: read-out: LC50 (the source's name)
HT-29 = assay: Growth inhibition of human HT-29 cells at 10 uM after 48 hrs; conditions: HT-29, 48 h, read-out: GI; procedure, shortened: as §1
KM12 = assay: Growth inhibition of human KM12 cells at 10 uM after 48 hrs; conditions: KM12, 48 h, read-out: GI; procedure, shortened: as §1
[11] = Cytotoxicity against human prostate cancer cells at 10 uM after 48 hrs; conditions: Cancer cell lines
Cancer cell lines [12] = assay: Ratio of 5-FU GI50 to compound GI50 for human prostate cancer cells; procedure, shortened: as §3
CAKI-1 = assay: Growth inhibition of human CAKI-1 cells at 10 uM after 48 hrs; conditions: CAKI-1, 48 h, read-out: GI; procedure, shortened: as §1
Cancer cell lines [13] = assay: Ratio of 5-FU LC50 to compound LC50 for human CNS cancer cells; procedure, shortened: as §3
SN12C = assay: Growth inhibition of human SN12C cells at 10 uM after 48 hrs; conditions: read-out: GI; procedure, shortened: as §2
Melanoma cell [14] = assay: Ratio of 5-FU GI50 to compound GI50 for human melanoma cells; procedure, shortened: as §3
Cancer cell lines [15] = assay: Ratio of 5-FU TGI to compound TGI for human non-small cell lung cancer cells
Cancer cell lines [16] = assay: Ratio of 5-FU LC50 to compound LC50 for human breast cancer cells; procedure, shortened: as §3
COLO 205 = assay: Growth inhibition of human COLO205 cells at 10 uM after 48 hrs; conditions: COLO 205, 48 h, read-out: GI; procedure, shortened: as §1
Cancer cell lines [17] = assay: Ratio of 5-FU TGI to compound TGI for human prostate cancer cells
Cancer cell lines [18] = assay: Ratio of 5-FU LC50 to compound LC50 for human colon cancer cells; procedure, shortened: as §3
IGROV-1 = assay: Growth inhibition of human IGROV1 cells at 10 uM after 48 hrs; conditions: IGROV-1, 48 h, read-out: GI; procedure, shortened: as §1
Cancer cell lines [19] = assay: Ratio of 5-FU GI50 to compound GI50 for human CNS cancer cells; procedure, shortened: as §3
[20] = Growth inhibition of human UACC257 cells at 10 uM after 48 hrs; conditions: UACC-257, 48 h, read-out: GI; procedure, shortened: as §2
[21] = Cytotoxicity against human melanoma cells at 10 uM after 48 hrs; conditions: Melanoma cell; for CC50: read-out: LC50 (the source's name); procedure, shortened: as §1
Cancer cell lines [22] = assay: Ratio of 5-FU GI50 to compound GI50 for human breast cancer cells; procedure, shortened: as §3
[23] = Cytotoxicity against human colon cancer cells at 10 uM after 48 hrs; conditions: Cancer cell lines; for CC50: read-out: LC50 (the source's name); procedure, shortened: as §1
A498 = assay: Growth inhibition of human A498 cells at 10 uM after 48 hrs; conditions: A498, 48 h, read-out: GI; procedure, shortened: as §1
Melanoma cell [24] = assay: Ratio of 5-FU TGI to compound TGI for human melanoma cells
DU-145 = assay: Growth inhibition of human DU145 cells at 10 uM after 48 hrs; conditions: DU-145, 48 h, read-out: GI; procedure, shortened: as §1
NCI-H522 = assay: Growth inhibition of human NCI-H522 cells at 10 uM after 48 hrs; conditions: NCI-H522, 48 h, read-out: GI; procedure, shortened: as §1
[25] = Growth inhibition of human RXF393 cells at 10 uM after 48 hrs; conditions: RXF 393, 48 h, read-out: GI; procedure, shortened: as §1
CCRF-CEM = assay: Growth inhibition of human CCRF-CEM cells at 10 uM after 48 hrs; conditions: read-out: GI; procedure, shortened: as §1
MOLT-4 = assay: Growth inhibition of human MOLT4 cells at 10 uM after 48 hrs; conditions: MOLT-4, 48 h, read-out: GI; procedure, shortened: as §1

COc1cc(/C=C2\CCCc3c2nc(C)nc3-c2cc(OC)c(OC)c(OC)c2)cc(OC)c1OC
inhibition of growth at 10 µM (BT-549): 97.1% | Ratio (Cancer cell lines [1]): 15 | Ratio (Leukemia cell): 15 | inhibition of growth at 10 µM (UACC-62): 91% | RatioLC50 (Cancer cell lines [2]): 15 | RatioGI50 (Cancer cell lines [3]): 15 | GI50 [4]: 2.6 µM | LC50 (concentration killing 50% of cells) [4]: > 100 µM | TGI [4]: 80.8 µM | RatioGI50 (Cancer cell lines [5]): 15 | RatioGI50 (Cancer cell lines [6]): 15 | inhibition of growth at 10 µM (786-0): 82% | inhibition of growth at 10 µM (HCT-15): 95.8% | inhibition of growth at 10 µM [7]: < 30% | RatioLC50 (Cancer cell lines [8]): 15 | inhibition of growth at 10 µM [9]: 88.1% | GI50 [10]: 34.5 µM | TGI [10]: > 100 µM | CC50 [10]: > 100 µM | inhibition of growth at 10 µM (HT-29): 92.1% | inhibition of growth at 10 µM (KM12): 97.1% | GI50 [11]: 1.8 µM | LC50 [11]: > 100 µM | TGI [11]: > 100 µM | RatioGI50 (Cancer cell lines [12]): 15 | inhibition of growth at 10 µM (CAKI-1): 88.6% | RatioLC50 (Cancer cell lines [13]): 15 | inhibition of growth at 10 µM (SN12C): 89.2% | RatioGI50 (Melanoma cell [14]): 15 | Ratio (Cancer cell lines [15]): 15 | RatioLC50 (Cancer cell lines [16]): 15 | inhibition of growth at 10 µM (COLO 205): 80.9% | Ratio (Cancer cell lines [17]): 15 | RatioLC50 (Cancer cell lines [18]): 15 | inhibition of growth at 10 µM (IGROV-1): 69.3% | RatioGI50 (Cancer cell lines [19]): 15 | inhibition of growth at 10 µM [20]: 56.2% | GI50 [21]: 1.4 µM | TGI [21]: 3.1 µM | CC50 [21]: > 100 µM | RatioGI50 (Cancer cell lines [22]): 15 | GI50 [23]: 0.9 µM | TGI [23]: 67.3 µM | CC50 [23]: 76.2 µM | inhibition of growth at 10 µM (A498): 83.7% | Ratio (Melanoma cell [24]): 15 | inhibition of growth at 10 µM (DU-145): 95.1% | inhibition of growth at 10 µM (NCI-H522): 48.2% | inhibition of growth at 10 µM [25]: 77.4%

COc1cc(/C=C2\CCCc3c2nc(N)nc3-c2cc(OC)c(OC)c(OC)c2)cc(OC)c1OC
Ratio (Cancer cell lines [1]): 15 | Ratio (Leukemia cell): 15 | inhibition of growth at 10 µM (CCRF-CEM): 97.1% | RatioLC50 (Cancer cell lines [2]): 15 | RatioGI50 (Cancer cell lines [3]): 15 | GI50 [4]: 2 µM | LC50 (concentration killing 50% of cells) [4]: > 100 µM | TGI [4]: 69.2 µM | RatioGI50 (Cancer cell lines [5]): 15 | RatioGI50 (Cancer cell lines [6]): 15 | RatioLC50 (Cancer cell lines [8]): 15 | GI50 [10]: 3.3 µM | TGI [10]: > 100 µM | CC50 [10]: > 100 µM | GI50 [11]: 2.7 µM | LC50 [11]: > 100 µM | TGI [11]: > 100 µM | RatioGI50 (Cancer cell lines [12]): 15 | RatioLC50 (Cancer cell lines [13]): 15 | RatioGI50 (Melanoma cell [14]): 15 | Ratio (Cancer cell lines [15]): 15 | RatioLC50 (Cancer cell lines [16]): 15 | Ratio (Cancer cell lines [17]): 15 | RatioLC50 (Cancer cell lines [18]): 15 | RatioGI50 (Cancer cell lines [19]): 15 | GI50 [21]: 1.3 µM | TGI [21]: 20 µM | CC50 [21]: > 100 µM | RatioGI50 (Cancer cell lines [22]): 15 | GI50 [23]: 1.1 µM | TGI [23]: 2.6 µM | CC50 [23]: 68.3 µM | inhibition of growth at 10 µM (A498): 99.5% | Ratio (Melanoma cell [24]): 15

COc1cc(/C=C2\CCCC3=C(c4cc(OC)c(OC)c(OC)c4)Nc4ccccc4N=C32)cc(OC)c1OC
Ratio (Cancer cell lines [1]): 11 | Ratio (Leukemia cell): 11 | inhibition of growth at 10 µM (CCRF-CEM): 95.7% | RatioLC50 (Cancer cell lines [2]): 11 | RatioGI50 (Cancer cell lines [3]): 11 | GI50 [4]: 2.9 µM | LC50 (concentration killing 50% of cells) [4]: 89.4 µM | TGI [4]: 48.2 µM | RatioGI50 (Cancer cell lines [5]): 11 | RatioGI50 (Cancer cell lines [6]): 11 | inhibition of growth at 10 µM (786-0): 98.2% | inhibition of growth at 10 µM (HCT-15): 93.9% | inhibition of growth at 10 µM [7]: < 30% | RatioLC50 (Cancer cell lines [8]): 11 | GI50 [10]: 6.8 µM | TGI [10]: 94.3 µM | CC50 [10]: > 100 µM | GI50 [11]: 2.3 µM | LC50 [11]: > 100 µM | TGI [11]: 53.4 µM | RatioGI50 (Cancer cell lines [12]): 11 | inhibition of growth at 10 µM (CAKI-1): 93.5% | RatioLC50 (Cancer cell lines [13]): 11 | RatioGI50 (Melanoma cell [14]): 11 | Ratio (Cancer cell lines [15]): 11 | RatioLC50 (Cancer cell lines [16]): 11 | inhibition of growth at 10 µM (COLO 205): 99.8% | Ratio (Cancer cell lines [17]): 11 | RatioLC50 (Cancer cell lines [18]): 11 | RatioGI50 (Cancer cell lines [19]): 11 | inhibition of growth at 10 µM [20]: 83.8% | GI50 [21]: 1.7 µM | TGI [21]: 5.6 µM | CC50 [21]: 71.4 µM | RatioGI50 (Cancer cell lines [22]): 11 | GI50 [23]: 1.6 µM | TGI [23]: 5.2 µM | CC50 [23]: 36.4 µM | inhibition of growth at 10 µM (MOLT-4): 99.4% | Ratio (Melanoma cell [24]): 11 | inhibition of growth at 10 µM (DU-145): 95.1%
